Screening results as filed in PubChem BioAssay.
This is a sample that favours compounds with a hit; in the whole collection about 1.8% have one here.
CASP6 VEID inh – caspase-6 (human) enzyme inhibition. P55212. purified caspase-6, Z-VEID-R110 cleavage fluorescence. inhibition, % at 12.5 µM. hit rate 0.53% among 350,000;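 active = mean inhibition across replicates at least about 35%, with every replicate also reaching that limit, limit read from the data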
MBD2 DNA inh – blocks human MBD2 binding to methylated DNA; AID 686964; hit rate 0.31% among 370,000; TR-FRET, MBD2 binding to methylated oligonucleotide; Q9UBB5; inhibition, % at 4.4 µM; in the data active = inhibition above about 13%
TDP2 absorb – TDP2 (human) inhibition, absorbance primary screen. recombinant TDP2, T5PNP hydrolysis, p-nitrophenol absorbance 415 nm. hit rate 0.34% among 370,000. O95551. inhibition, % at 12.8 µM;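 active = inhibition above the mean of all tested compounds plus 3 SD, set per campaign, cut at about 25% in these data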
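Test system: human TDP2 enzyme; Input: 120 nM TDP2 per well; Buffer or medium: Mg2+-containing Tris-HCl buffer, pH 7.5; Reagent: 5 mM T5PNP; Dosing: 12.8 µM single point, 1% DMSO; Incubation: reaction 2 h, 37 °C; Detection: p-Nitrophenol epi absorbance; Read-out: % inhibition relative to enzyme-containing and enzyme-free wells; Replicates: single well per compound.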
UHRF1 MBD2 ctr – blocks human UHRF1 binding to methylated DNA. Q96T88. UHRF1 binding to methylated oligo, TR-FRET. hit rate 0.75% among 370,000. inhibition, % at 4.4 µM; in the data active = inhibition above about 21%;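 note: UHRF1 SRA domain binding a hemimethylated CpG hairpin DNA probe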
Target sequence (Q96T88 whole entry, looked up, the tested form may be a part): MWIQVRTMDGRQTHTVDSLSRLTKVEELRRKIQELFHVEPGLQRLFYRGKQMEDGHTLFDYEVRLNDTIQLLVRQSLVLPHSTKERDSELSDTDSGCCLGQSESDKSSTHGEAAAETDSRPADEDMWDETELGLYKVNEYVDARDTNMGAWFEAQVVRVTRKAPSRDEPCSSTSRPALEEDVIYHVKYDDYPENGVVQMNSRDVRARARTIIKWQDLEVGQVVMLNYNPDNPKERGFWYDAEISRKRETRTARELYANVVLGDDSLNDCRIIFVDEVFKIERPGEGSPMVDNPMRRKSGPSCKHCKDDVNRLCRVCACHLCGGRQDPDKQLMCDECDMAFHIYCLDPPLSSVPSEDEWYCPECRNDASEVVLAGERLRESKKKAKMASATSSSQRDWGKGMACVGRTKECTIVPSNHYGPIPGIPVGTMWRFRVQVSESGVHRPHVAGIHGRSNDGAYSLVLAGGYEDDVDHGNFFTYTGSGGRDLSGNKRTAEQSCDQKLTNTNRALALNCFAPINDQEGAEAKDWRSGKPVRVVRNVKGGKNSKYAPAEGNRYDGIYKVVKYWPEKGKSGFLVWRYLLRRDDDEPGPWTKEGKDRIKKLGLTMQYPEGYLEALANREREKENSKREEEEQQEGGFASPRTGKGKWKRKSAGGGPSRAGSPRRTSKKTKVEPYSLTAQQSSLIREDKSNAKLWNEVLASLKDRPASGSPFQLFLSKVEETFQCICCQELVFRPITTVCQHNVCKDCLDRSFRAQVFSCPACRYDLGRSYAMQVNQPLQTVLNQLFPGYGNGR
NSD2 HMT inh – NSD2 (human) methyltransferase inhibition; NSD2 peptide methylation, AlphaScreen, 120 min; inhibition, % at 12.5 µM; hit rate 0.54% among 310,000; AID 743445; in the data active = inhibition above about 50%
LEDGF integ inh – blocks HIV-1 LEDGF/p75-dependent DNA integration; TR-FRET IN-LEDGF/p75 DNA integration, Eu/Cy5; inhibition, % at 3.7 µM; hit rate 0.64% among 370,000;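 active = inhibition above the screen-wide mean plus 3 SD, cut at about 13% in these data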;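 note: signal is the Cy5 over europium emission ratio at 671 and 618 nm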
A number is an active result; n = inactive; x = no result shown; ! = not confirmed by another sample.

SMILES | CASP6 VEID inh | MBD2 DNA inh | TDP2 absorb | UHRF1 MBD2 ctr | NSD2 HMT inh | LEDGF integ inh
CN(Cc1ccccc1)C(=O)c1csc([C@@H]2O[C@H](CO)[C@@H](O)[C@H]2O)n1 | n | n | n | n | x | n
O=C(Nc1cc([N+](=O)[O-])ccc1Cl)c1cccnc1 | n | n | n | n | n | n
O=C(CBr)c1ccc([N+](=O)[O-])c(CS(=O)(=O)c2ccc(Cl)cc2)c1 | n | n | n | 70.4 | x | n
COc1cccc(NC(=O)N(C)C[C@@H]2OCc3ccccc3-c3c(n(C)c4ccccc34)C(=O)N([C@H](C)CO)C[C@@H]2C)c1 | n | x | x | x | x | x
CC1CCN(CCc2nc3cc(NC(=O)COc4ccccc4)ccc3n2C)CC1 | n | n | n | 26 | n | n
Cc1cc(C)n(-c2ccc(F)cc2)c(=O)c1C(=O)O | x | n | n | 23 | n | n
O=C(C[C@@H]1C[C@@H]2c3cc(NS(=O)(=O)c4ccc(F)cc4)ccc3O[C@@H]2[C@H](CO)O1)NCc1ccc(Oc2ccccc2)cc1 | n | n | n | 23 | x | n
CSc1ccccc1NC(=O)CN(C)C(=O)COc1cccc2cccnc12 | 45.4 | n | n | n | x | n
Cc1c(C(c2cccc([N+](=O)[O-])c2O)c2c(C)n(C)n(-c3ccccc3)c2=O)c(=O)n(-c2ccccc2)n1C | x | n | n | n | n | n
CC(C)NC(=O)N(C)C[C@H]1OCCCC[C@H](C)Oc2ccc(NC(=O)NC3CCCCC3)cc2C(=O)N([C@@H](C)CO)C[C@H]1C | n | x | x | x | x | x
Cc1ccc(S(=O)(=O)N(C)C[C@H]2Oc3cc(C#CC4CCCC4)ccc3S(=O)(=O)N([C@H](C)CO)C[C@H]2C)cc1 | n | n | n | 22 | x | n
O=C(Nc1ccc2c(c1)[C@@H]1C[C@H](CC(=O)N3CCCCC3)O[C@H](CO)[C@@H]1O2)NC1CCCC1 | n | x | x | x | x | x
CCOc1nc(Nc2ccc(Cl)cc2)nc(OCC)n1 | n | n | n | n | n | n
COc1ccc(NC(=O)N(C)C[C@@H]2Oc3c(NC(=O)Nc4ccc5c(c4)OCO5)cccc3C(=O)N([C@H](C)CO)C[C@@H]2C)cc1 | n | x | x | x | x | x
COc1ccccc1C(=O)n1nc(-c2cccnc2)nc1NCc1ccccc1 | n | n | n | n | n | n
CCCNC(=O)OC1CC2CC1[C@H]1CCCCN1C2=O (stereo partly drawn) | n | n | n | 23 | x | n
COc1cccc(S(=O)(=O)N2C[C@@H]3N[C@H](C2)C3c2ccc(-c3ccccc3C)cc2)c1 (stereo partly drawn) | 37! | x | x | x | x | x
CO[C@H]1CN(C)C(=O)c2ccc(NC(=O)Nc3c(C)noc3C)cc2OC[C@H](C)N(CC2CC2)C[C@@H]1C | n | x | x | x | x | x
Cc1ccc(CS/C(Nc2ccccc2C)=C(\C#N)C(=O)NCc2ccco2)c(C)c1 | x | n | n | n | n | n
Cc1ccc(S(=O)(=O)N(C)CCCC(=O)Nc2ccc(F)cc2)cc1 | n | n | n | n | x | n
CN(CC(=O)Nc1ccc(Cl)c(C(F)(F)F)c1)C(=O)COc1cccc2cccnc12 | n | n | n | n | n | n
Cc1ccnc2nc(C(=O)Nc3ccc4c(c3)OCO4)nn12 | x | n | n | 23.0 | x | n
C[C@@H]1CN([C@H](C)CO)C(=O)Cc2cc(NS(=O)(=O)c3ccc(Cl)cc3)ccc2O[C@@H]1CN(C)S(C)(=O)=O | n | x | x | x | x | x
O=C(CCCCC(=O)NCCCc1ccccc1)NCCCc1ccccc1 | n | n | n | n | n | n
COc1cccc(Nc2ccccc2C(=O)O)c1 | n | n | n | n | n | n
O=C(c1nc2ccccn2c1CN1CCCC(c2nc3ccccc3o2)C1)N1CCCC1 (stereo not drawn) | 51.1 | n | n | n | n | n
COc1ccc(-c2nc3c4ccccc4ccn3c2CC2CCCCC2)cc1OC | n | n | n | 23 | x | n
CCCNC(=O)[C@@H]1[C@@H](CO)[C@@H]2Cn3c(ccc(-c4ccccc4)c3=O)[C@@H]2N1CC1CC1 | 54 | x | x | x | x | x
c1ccc(CN2CCN(Cc3c[nH]c4ccccc34)CC2)cc1 | n | n | n | n | n | n
CCN(CC)CCN(CC)Cc1ccccc1Br | 56 | n | n | n | n | n
